Assay results: ChEMBL document CHEMBL1135349, “Synthesis and evaluation of novel pyrrolidinyl sordaricin derivatives as antifungal agents” (2002)
Values after ≈ are worked out from the molar mass of the structure shown.

Legend:
Format in all cases: functional
Candida albicans [1] = experiment: Minimum concentration required to inhibit the growth of Candida albicans TIMM3164 was determined
In short: (§1)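 Yeast cells grown in microplates in RPMI1640 buffered to pH 7.0 at 35 °C, without serum. The MIC is the lowest concentration that inhibits growth by 80%.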

Candida albicans [2] = experiment: Minimum concentration required to inhibit the growth of Candida albicans SANK51486 was determined in the presence of horse serum (20%).
In short: (§2)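 Run in RPMI1640 buffered at pH 7.0 with 20% horse serum added for the incubation, in microplates at 35 °C. The MIC is the lowest concentration inhibiting growth by 80%.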

Aspergillus fumigatus = experiment: Minimum concentration required to inhibit the growth of Aspergillus fumigatus ATCC 26430 was determined
In short: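 Microplate broth assay in RPMI1640 buffered at pH 7.0, incubated at 30 °C. The MIC was taken as the lowest test concentration giving 80% growth inhibition.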

Nakaseomyces glabratus = experiment: Minimum concentration required to inhibit the growth of Candida glabrata ATCC 90030 was determined; in short: as §1
Candida albicans [3] = experiment: Minimum concentration required to inhibit the growth of Candida albicans ATCC 24433 was determined; in short: as §1
Cryptococcus neoformans = experiment: Minimum concentration required to inhibit the growth of Cryptococcus neoformans TIMM1855 was determined
In short: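 Medium was yeast nitrogen base buffered at pH 7.0, with microplates incubated at 35 °C. The MIC was defined as the lowest concentration producing 80% growth inhibition.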

Candida albicans [4] = experiment: Minimum concentration required to inhibit the growth of Candida albicans SANK51486 was determined; in short: as §1
Candida parapsilosis = experiment: Minimum concentration required to inhibit the growth of Candida parapsilosis ATCC 90018 was determined; settings: Lodderomyces parapsilosis; in short: as §1
Candida tropicalis = experiment: Minimum concentration required to inhibit the growth of Candida tropicalis ATCC750 was determined; in short: as §1
Candida albicans [5] = experiment: Minimum concentration required to inhibit the growth of Candida albicans ATCC 64550 was determined; in short: as §1
Candida albicans [6] = experiment: Minimum concentration required to inhibit the growth of Candida albicans ATCC 24433 was determined in the presence of horse serum (20%).; in short: as §2

C=C(C)CN1C[C@H](OCC23C[C@@H]4[C@H](C)CC[C@H]4C4(C=O)CC2C=C(C(C)C)C34C(=O)O)O[C@H](C)[C@@H](OC)C1 (some centres undefined) was tested. Which MIC (Candida albicans [1]) did it give?
The MIC was 0.03 µg/mL (≈ 0.0566 µM).

And the MIC (Candida albicans [2])?
Its MIC is 0.25 µg/mL.

What about the MIC (Aspergillus fumigatus) of the same compound?
Its MIC is over 16 µg/mL.

What about the MIC (Nakaseomyces glabratus) of the same compound?
Its MIC is 0.25 µg/mL (≈ 0.472 µM).

What about the MIC (Candida albicans [3]) of the same compound?
Its MIC is 0.03 µg/mL (≈ 0.0566 µM).

And the MIC (Cryptococcus neoformans)?
The MIC was 0.25 µg/mL (≈ 0.472 µM).

What about the MIC (Candida albicans [4]) of the same compound?
Its MIC is 0.02 µg/mL (≈ 0.0378 µM).

What about the MIC (Candida parapsilosis) of the same compound?
Its MIC is over 16 µg/mL.

What about the MIC (Candida tropicalis) of the same compound?
The MIC was 0.13 µg/mL (≈ 0.245 µM).

And the MIC (Candida albicans [5])?
The MIC was 0.03 µg/mL (≈ 0.0566 µM).

What about the MIC (Candida albicans [6]) of the same compound?
The MIC was 0.5 µg/mL.

What does the source list for C/C=C/C=C\C(=O)O[C@H]1[C@H](O)[C@H](OCC23C[C@@H]4[C@H](C)CC[C@H]4C4(C=O)CC2C=C(C(C)C)C34C(=O)O)O[C@H](C)[C@H]1OC (some centres undefined)?
MIC (Candida albicans [1]): 0.5 µg/mL (≈ 0.852 µM); MIC (Aspergillus fumigatus): > 4 µg/mL; MIC (Nakaseomyces glabratus): > 4 µg/mL; MIC (Candida albicans [3]): 0.5 µg/mL (≈ 0.852 µM); MIC (Cryptococcus neoformans): 0.25 µg/mL (≈ 0.426 µM); MIC (Candida albicans [4]): 0.25 µg/mL (≈ 0.426 µM); MIC (Candida parapsilosis): > 4 µg/mL; MIC (Candida tropicalis): 0.5 µg/mL (≈ 0.852 µM); MIC (Candida albicans [5]): 0.5 µg/mL (≈ 0.852 µM); MIC (Candida albicans [6]): 4 µg/mL

Which MIC (Candida albicans [1]) does the source give for COc1ccc(CN2C[C@H](OCC34C[C@@H]5[C@H](C)CC[C@H]5C5(C=O)CC3C=C(C(C)C)C45C(=O)O)C[C@@H]2C)cc1 (some centres undefined) here?
Its MIC is 0.5 µg/mL (≈ 0.933 µM).

And the MIC (Candida albicans [2])?
The MIC was 0.5 µg/mL.

What about the MIC (Aspergillus fumigatus) of the same compound?
Its MIC is over 16 µg/mL.

And the MIC (Nakaseomyces glabratus)?
The MIC was 16 µg/mL (≈ 29.9 µM).

What about the MIC (Candida albicans [3]) of the same compound?
The MIC was 0.5 µg/mL (≈ 0.933 µM).

And the MIC (Cryptococcus neoformans)?
The MIC was over 16 µg/mL.

And the MIC (Candida albicans [4])?
Its MIC is 0.25 µg/mL (≈ 0.467 µM).

What about the MIC (Candida parapsilosis) of the same compound?
The MIC was over 16 µg/mL.

What about the MIC (Candida tropicalis) of the same compound?
The MIC was 4 µg/mL (≈ 7.47 µM).

And the MIC (Candida albicans [5])?
The MIC was 0.5 µg/mL (≈ 0.933 µM).

What about the MIC (Candida albicans [6]) of the same compound?
Its MIC is 1 µg/mL.

How did the MIC (Candida albicans [1]) turn out when CC(C)C1=CC2CC3(C=O)[C@@H]4CC[C@@H](C)[C@H]4CC2(CS[C@@H]2C[C@H](C)N(Cc4ccccc4)C2)C13C(=O)O (some centres undefined) was run?
Its MIC is 1 µg/mL (≈ 1.92 µM).

And the MIC (Candida albicans [2])?
Its MIC is 4 µg/mL.

And the MIC (Aspergillus fumigatus)?
Its MIC is over 16 µg/mL.

And the MIC (Nakaseomyces glabratus)?
Its MIC is over 16 µg/mL.

And the MIC (Candida albicans [3])?
The MIC was 0.5 µg/mL (≈ 0.958 µM).

What about the MIC (Cryptococcus neoformans) of the same compound?
The MIC was over 16 µg/mL.

And the MIC (Candida albicans [4])?
Its MIC is 0.25 µg/mL (≈ 0.479 µM).

What about the MIC (Candida parapsilosis) of the same compound?
The MIC was over 16 µg/mL.

And the MIC (Candida tropicalis)?
The MIC was 4 µg/mL (≈ 7.67 µM).

And the MIC (Candida albicans [5])?
The MIC was 1 µg/mL (≈ 1.92 µM).

What about the MIC (Candida albicans [6]) of the same compound?
The MIC was 8 µg/mL.

Which results are given for CC(C)C1=CC2CC3(C=O)[C@@H]4CC[C@@H](C)[C@H]4CC2(CO[C@@H]2C[C@H](C)N(Cc4ccccc4)C2)C13C(=O)O (some centres undefined)?
MIC (Candida albicans [1]): 2 µg/mL (≈ 3.95 µM); MIC (Candida albicans [2]): 1 µg/mL; MIC (Aspergillus fumigatus): > 16 µg/mL; MIC (Nakaseomyces glabratus): > 16 µg/mL; MIC (Candida albicans [3]): 1 µg/mL (≈ 1.98 µM); MIC (Cryptococcus neoformans): > 16 µg/mL; MIC (Candida albicans [4]): 0.5 µg/mL (≈ 0.989 µM); MIC (Candida parapsilosis): > 16 µg/mL; MIC (Candida tropicalis): 8 µg/mL (≈ 15.8 µM); MIC (Candida albicans [5]): 2 µg/mL (≈ 3.95 µM); MIC (Candida albicans [6]): 4 µg/mL

How did the MIC (Candida albicans [1]) turn out when CC(C)C1=CC2CC3(C=O)[C@@H]4CC[C@@H](C)[C@H]4CC2(CO[C@@H]2C[C@H](C)N(Cc4ccc5c(c4)OCO5)C2)C13C(=O)O (some centres undefined) was run?
The MIC was 0.5 µg/mL (≈ 0.91 µM).

What about the MIC (Candida albicans [2]) of the same compound?
The MIC was 0.5 µg/mL.

And the MIC (Aspergillus fumigatus)?
Its MIC is over 16 µg/mL.

And the MIC (Nakaseomyces glabratus)?
The MIC was over 16 µg/mL.

What about the MIC (Candida albicans [3]) of the same compound?
The MIC was 0.25 µg/mL (≈ 0.455 µM).

And the MIC (Cryptococcus neoformans)?
Its MIC is over 16 µg/mL.

What about the MIC (Candida albicans [4]) of the same compound?
Its MIC is 0.13 µg/mL (≈ 0.236 µM).

What about the MIC (Candida parapsilosis) of the same compound?
Its MIC is over 16 µg/mL.

And the MIC (Candida tropicalis)?
Its MIC is 4 µg/mL (≈ 7.28 µM).

And the MIC (Candida albicans [5])?
The MIC was 0.5 µg/mL (≈ 0.91 µM).

And the MIC (Candida albicans [6])?
Its MIC is 1 µg/mL.

Which MIC (Candida albicans [1]) does the source give for OC(Cn1cncn1)(Cn1cncn1)c1ccc(F)cc1F [FLUCONAZOLE] here?
The MIC was over 4 µg/mL.

What about the MIC (Aspergillus fumigatus) of the same compound?
The MIC was over 4 µg/mL.

What about the MIC (Nakaseomyces glabratus) of the same compound?
Its MIC is over 4 µg/mL.

And the MIC (Candida albicans [3])?
The MIC was 0.5 µg/mL (≈ 1.63 µM).

And the MIC (Cryptococcus neoformans)?
The MIC was over 4 µg/mL.

And the MIC (Candida albicans [4])?
The MIC was 0.25 µg/mL (≈ 0.816 µM).

What about the MIC (Candida parapsilosis) of the same compound?
Its MIC is 0.5 µg/mL (≈ 1.63 µM).

What about the MIC (Candida tropicalis) of the same compound?
Its MIC is 2 µg/mL (≈ 6.53 µM).

What about the MIC (Candida albicans [5]) of the same compound?
Its MIC is over 4 µg/mL.
